In ChEMBL document CHEMBL1143936, “Role of benzimidazole (Bid) in the delta-opioid agonist pseudopeptide H-Dmt-Tic-NH-CH(2)-Bid (UFP-502)” (Bioorg Med Chem, 2008):

Tests used:
[1] = biological target: T1, Delta-type opioid receptor (Mus musculus, UniProt P32300); assay: Agonist activity at delta opioid receptor assessed as inhibition of electrically-stimulated mouse vas deferens contraction; format: functional, tissue-based
How it was run: (§1)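 Isolated tissues in organ baths of balanced physiological salt buffer, pH 7.5. δ: single mouse vas deferens. μ: 2–3 cm myenteric plexus–longitudinal muscle strips from the small intestine of male Hartley guinea pigs. Read-out was inhibition of electrically evoked contraction; IC50 from dose–response curves, mean ± SE of separate assays. Internal standards were DPDPE (vas deferens) and PL-017 (ileum).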

[2] = biological target: Mu-type opioid receptor (Cavia porcellus, UniProt P97266); assay: Agonist activity at mu opioid receptor assessed as inhibition of electrically-stimulated Hartley guinea pig contraction; format: functional, Hartely; how it was run: as §1
[3] = species on record: Rattus norvegicus; assay: Selectivity ratio of rat delta opioid receptor to rat mu opioid receptor
How it was run: (§2)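 Ratio of the Ki values for δ and μ sites, both from the same rat brain synaptosome competition binding assay (2.5 h, 23 °C; Cheng–Prusoff Ki).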

[4] = biological target: Mu-type opioid receptor (Rattus norvegicus, UniProt P33535); assay: Binding affinity to mu opioid receptor in Sprague-Dawley rat brain membrane; format: cell membranes
How it was run: (§3)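 Competition binding at equilibrium (2.5 h, 23 °C) on brain P2 synaptosomal membranes from Sprague-Dawley rats. Membranes were preincubated to strip endogenous opioid peptides and stored at −80 °C in buffered 20% glycerol. Filtration used GFC filters pre-soaked in 0.1% polyethylenimine, washed three times with ice-cold buffered BSA. Five to eight doses were run in duplicate, 3–5 independent membrane preparations each. Ki by Cheng–Prusoff, mean ± SE.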

[5] = biological target: Delta-type opioid receptor (Rattus norvegicus, UniProt P33533); assay: Binding affinity to delta opioid receptor in Sprague-Dawley rat brain membrane; format: cell membranes; how it was run: as §3
[6] = species on record: Rattus norvegicus; assay: Selectivity ratio of Sprague-Dawley rat mu opioid receptor to Sprague-Dawley rat delta opioid receptor; how it was run: as §2
[7] = biological target: T1, Delta-type opioid receptor; assay: Antagonist activity at delta opioid receptor assessed as DPDPE-stimulated mouse vas deferens contraction; format: functional, tissue-based; conditions: read-out: pA2 (converted)
How it was run: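 Mouse vas deferens in an organ bath with physiological salt buffer, pH 7.5, electrically stimulated. Antagonism was measured against the δ agonist DPDPE and expressed as pA2 from a Schild plot.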

Mu-type opioid receptor (Rattus norvegicus, UniProt P33535), sequence (P33535 whole entry): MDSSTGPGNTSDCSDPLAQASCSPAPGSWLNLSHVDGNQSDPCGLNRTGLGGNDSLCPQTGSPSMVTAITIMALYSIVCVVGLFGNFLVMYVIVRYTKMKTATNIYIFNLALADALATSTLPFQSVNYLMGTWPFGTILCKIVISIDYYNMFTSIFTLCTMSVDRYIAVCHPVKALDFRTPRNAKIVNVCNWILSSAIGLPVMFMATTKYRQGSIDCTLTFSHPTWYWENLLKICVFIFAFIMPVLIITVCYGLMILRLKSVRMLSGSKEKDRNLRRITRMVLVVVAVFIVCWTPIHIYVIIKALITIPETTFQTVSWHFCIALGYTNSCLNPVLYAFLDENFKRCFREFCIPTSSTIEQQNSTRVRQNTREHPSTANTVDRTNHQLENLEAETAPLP
Delta-type opioid receptor (Rattus norvegicus, UniProt P33533), sequence (P33533 whole entry): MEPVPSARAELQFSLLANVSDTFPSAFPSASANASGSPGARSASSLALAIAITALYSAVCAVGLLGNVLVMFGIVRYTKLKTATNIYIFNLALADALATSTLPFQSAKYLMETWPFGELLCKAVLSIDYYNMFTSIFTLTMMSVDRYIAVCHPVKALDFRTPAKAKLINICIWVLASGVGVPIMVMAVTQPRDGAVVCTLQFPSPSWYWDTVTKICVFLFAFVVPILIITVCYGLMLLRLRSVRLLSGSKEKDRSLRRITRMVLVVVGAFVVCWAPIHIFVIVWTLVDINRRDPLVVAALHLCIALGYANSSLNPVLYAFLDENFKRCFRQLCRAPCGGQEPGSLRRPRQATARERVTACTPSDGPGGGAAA
Mu-type opioid receptor (Cavia porcellus, UniProt P97266), sequence (P97266 whole entry): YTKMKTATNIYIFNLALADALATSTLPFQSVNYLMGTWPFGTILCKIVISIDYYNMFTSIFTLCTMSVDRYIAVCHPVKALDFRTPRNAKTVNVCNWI
T1 sequence (P32300 whole entry): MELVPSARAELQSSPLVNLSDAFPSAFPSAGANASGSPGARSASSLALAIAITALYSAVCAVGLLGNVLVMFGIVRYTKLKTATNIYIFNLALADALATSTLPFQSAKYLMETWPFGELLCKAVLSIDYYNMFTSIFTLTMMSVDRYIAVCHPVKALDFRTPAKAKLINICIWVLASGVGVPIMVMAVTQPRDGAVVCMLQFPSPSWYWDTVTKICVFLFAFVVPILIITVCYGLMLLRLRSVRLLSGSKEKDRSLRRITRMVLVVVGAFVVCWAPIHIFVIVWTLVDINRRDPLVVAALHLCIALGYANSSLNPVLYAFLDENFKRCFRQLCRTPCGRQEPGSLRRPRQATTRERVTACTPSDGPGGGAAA

Row | Compound | IC50 [1] | IC50 [2] | Ratio Ki [3] | Ki [4] | Ki [5] | Ratio Ki [6] | Kb [7]
1 | Cc1cc(O)cc(C)c1C[C@H](N)C(=O)N1Cc2ccccc2C[C@H]1C(=O)NCc1nc2ccccc2[nH]1 | 0.94 nM | 35.5 nM |  |  |  |  | 
2 | Cc1cc(O)cc(C)c1C[C@H](N)C(=O)N1Cc2ccccc2C[C@H]1C(=O)NCC1Cc2ccccc2C1 | 129 nM | 28.4 nM | 1.2 | 0.16 nM | 0.199 nM |  | 
3 | Cc1cc(O)cc(C)c1C[C@H](N)C(=O)N1Cc2ccccc2C[C@H]1C(=O)NCc1nc(-c2ccccc2)c[nH]1 |  | 154 nM |  | 6.74 nM | 0.443 nM | 15 | 0.398 nM
4 | Cc1cc(O)cc(C)c1C[C@H](N)C(=O)N1Cc2ccccc2C[C@H]1C(=O)NCc1nc2ccccc2s1 |  | 129 nM |  | 1.06 nM | 0.145 nM | 7.3 | 0.427 nM
5 | Cc1cc(O)cc(C)c1C[C@H](N)C(=O)N1Cc2ccccc2C[C@H]1C(=O)NCc1nc2ccccc2o1 |  | 170 nM |  | 1.42 nM | 0.283 nM | 5 | 0.38 nM
6 | Cc1cc(O)cc(C)c1C[C@H](N)C(=O)N1Cc2ccccc2C[C@H]1C(=O)NCc1cc2ccccc2[nH]1 |  | 209 nM |  | 0.7 nM | 0.066 nM | 10.6 | 0.355 nM
7 | Cc1cc(O)cc(C)c1C[C@H](N)C(=O)N1Cc2ccccc2C[C@H]1C(=O)NCc1ncc[nH]1 | 3.63 nM | 113 nM |  | 1.18 nM | 0.114 nM | 10 | 
